Test results as given in ChEMBL document CHEMBL5032509, “Design of a Stable Cyclic Peptide Analgesic Derived from Sunflower Seeds that Targets the κ-Opioid Receptor for the Treatment of Chronic Abdominal Pain” (J Med Chem, 2021).
Activity calls are given as the source filed them. No cut-off for these calls is given here. Bridge positions count the residues as written; N and C are the ends. Square brackets hold non-standard residues; d marks the D form. Peptide text beside a SMILES is read from it. dNle = CCCC[C@@H](N)C(=O)O

How the values were obtained:
[1] = target: Kappa-type opioid receptor (Mus musculus) (UniProt P33534); assay: Agonist activity at mouse KOR expressed in HEK293 cell assessed as maximal inhibition of cAMP concentration incubated for 1 hrs by time-resolved fluorescence resonance energy transfer assay relative to control; assay type: functional, cell-based; conditions: filed as agonist
Summary of the method: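 HEK293 cells stably expressing mouse KOR, 2000 cells/well, exposed to log-spaced peptide concentrations with forskolin (10 µM final) for 30 min at 37 °C. Eu-cryptate cAMP and d2-labelled anti-cAMP antibody then added for 1 h at room temperature. HTRF read as the 665/620 nm ratio, in triplicate. Three-parameter fit with bottom fixed at zero and slope one gives EC50 and Emax. Normalised to the highest dyn A 1–13 concentration (100%).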

[2] = Stability of the compound in simulated gastric fluid at pH 1.2 assessed as drug degradation by UPLC-UV analysis; assay type: ADME
Summary of the method: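 Peptide stock (2 mM in water) diluted 5:95 into USP simulated gastric fluid, pepsin added after adjusting to pH 1.2, incubated at 37 °C. Aliquots taken at 0, 15, 30 min and 1, 3, 6 h, quenched in ice-cold methanol. Data fitted to exponential decay for half-life.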

[3] = target: T1, Kappa-type opioid receptor (Mus musculus, UniProt P33534); assay: Displacement of [3H]-diprenorphine from mouse KOR expressed in HEK293 cell membranes by radioligand binding assay relative to control; parameters: species or system Cell membrane
Summary of the method: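 Membranes from HEK293 cells stably expressing mouse KOR (7 µg/assay). Filtered onto PEI-soaked GF/C filters. Specific binding = total minus nonspecific, normalized to binding without peptide. […]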

[4] = target: T1, Kappa-type opioid receptor; assay: Agonist activity at mouse KOR expressed in HEK293 cell assessed as inhibition of cAMP concentration incubated for 1 hrs by time-resolved fluorescence resonance energy transfer assay; assay type: functional, cell-based
Summary of the method: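 HEK293 cells stably expressing mouse KOR, 2000 cells/well, exposed to log-spaced peptide concentrations with forskolin (10 µM final) for 30 min at 37 °C. Eu-cryptate cAMP and d2-labelled anti-cAMP antibody then added for 1 h at room temperature. Three-parameter fit with bottom fixed at zero and slope one gives EC50 and Emax. Normalised to the highest dyn A 1–13 concentration (100%).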

[5] = species on record: Mus musculus; assay: Analgesic activity in chronic visceral hypersensitivity-induced chronic abdominal pain mouse model assessed as reduction in colonic nociceptor mechano-sensitivity at 0.1 uM measured at 5 mins by Von Frey filament assay; assay type: functional
Summary of the method: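 Ex vivo colon with attached splanchnic nerves from male C57BL/6J mice, 28 days after DNBS-induced colitis. Colon superfused with carbogen-gassed modified Krebs at 34 °C. Single-unit extracellular recordings of nociceptor firing to 2 g von Frey filament stimulation, repeated after 5 min drug application via a metal ring over the receptive field.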

[6] = target: Kappa-type opioid receptor (Mus musculus) (UniProt P33534); assay: Displacement of [3H]-diprenorphine from mouse KOR expressed in HEK293 cell membranes at 10 uM by two-point binding assay; conditions: Cell membrane, filed as agonist
Summary of the method: (§1)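 Two-point competition at 10 µM and 100 nM peptide. Membranes (7 µg) from HEK293 cells stably expressing mouse KOR incubated with [3H]-diprenorphine (1 nM final) for 1 h at 37 °C in 50 mM Tris–HCl pH 7.4, 10 mM MgCl2, 0.1% BSA. Stopped by filtration onto PEI-soaked GF/C filters. Nonspecific binding subtracted; normalised to specific binding without peptide; mean ± SD.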

[7] = target: Kappa-type opioid receptor (Mus musculus) (UniProt P33534); assay: Displacement of [3H]-diprenorphine from mouse KOR expressed in HEK293 cell membranes at 100 nM by two-point binding assay; conditions: Cell membrane, filed as agonist; summary of the method: as §1
[8] = target: Mu-type opioid receptor (Mus musculus, UniProt P42866); assay: Displacement of [3H]-diprenorphine from mouse MOR expressed in HEK293 cell membranes by radioligand binding assay relative to control; parameters: species or system Cell membrane
Summary of the method: (§2)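 Membranes from HEK293 cells stably expressing mouse DOR (20 µg/assay) or MOR (50 µg/assay). Incubated with 1 nM final [3H]-diprenorphine in 50 mM Tris–HCl pH 7.4, 10 mM MgCl2, 0.1% BSA for 1 h at 37 °C, in duplicate. Stopped by filtration onto PEI-soaked GF/C filters. Specific binding = total minus nonspecific, normalized to specific binding without peptide; n = 2.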

[9] = target: Delta-type opioid receptor (Mus musculus, UniProt P32300); assay: Displacement of [3H]-diprenorphine from mouse DOR expressed in HEK293 cell membranes by radioligand binding assay relative to control; parameters: species or system Cell membrane; summary of the method: as §2
[10] = target: T1, Kappa-type opioid receptor; assay: Agonist activity at EGFP-tagged mouse KOR expressed in HEK293 cells co-expressing beta-arrestin2 nano-luciferase assessed as beta-arrestin2 recruitment for 5 mins by BRET assay; assay type: functional, cell-based
Summary of the method: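 HEK293 cells co-transfected with human β-arrestin-2 nano-luciferase and mouse KOR-EGFP plasmids (1:10). After ≥16 h they were plated in phenol red-free DMEM with 10% FBS and left to adhere overnight, then serum-starved 1 h at 37 °C. Furimazine (1:50) added for 5 min at 37 °C, with a 5 min baseline. Peptide added for 5 min at 37 °C in triplicate. Luminescence read at 460 nm and EGFP fluorescence at 510 nm.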

[11] = system: Mus musculus; assay: Effect on healthy mouse assessed as visceromotor response measured at different colorectal distention pressure at 10 uM intra-colonic administration as enema by electromyography; assay type: ADME, organism-based; conditions: in vivo, other
Summary of the method: (§3)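 Healthy or CVH (DNBS 6 mg in 30% ethanol enema, 28 d recovery) female mice. Under brief isoflurane, 100 µL enema of saline vehicle or peptide (10 µM). EMG from abdominal muscle electrodes during balloon CRD at 20, 40, 50, 60 and 80 mmHg (20 s each), run 10–30 min after dosing. Rectified, integrated AUC; mean ± SEM.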

[12] = system: Mus musculus; assay: Reduction in visceromotor response in chronic visceral hypersensitivity-induced chronic abdominal pain mouse model measured at different colorectal distention pressure at 10 uM intra-colonic administration as enema by electromyography; assay type: functional, organism-based; summary of the method: as §3
[13] = species on record: Mus musculus; assay: Analgesic activity in chronic visceral hypersensitivity-induced chronic abdominal pain mouse model assessed as reduction in mechanical stimulation induced action potential firing of colonic nociception at 1 uM measured at 5 mins […]; assay type: functional
Summary of the method: (§4)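 Ex vivo colon with attached splanchnic nerve from DNBS-induced CVH mice. Colon superfused with carbogen-gassed modified Krebs at 34 °C. Single-unit extracellular recording of nociceptor firing to 2 g von Frey probing, repeated after 5 min ring application of peptide (1 µM), with or without 5 min nor-BNI pre-incubation. Paired t-test.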

[14] = species on record: Mus musculus; assay: Analgesic activity in chronic visceral hypersensitivity-induced chronic abdominal pain mouse model assessed as reduction in colonic nociceptor mechano-sensitivity at 1 uM in presence of 0.1 uM nor-BNI measured at 5 mins […]; assay type: functional; summary of the method: as §4
[15] = Toxicity in mouse assessed as motor coordination by measuring latency to fall in mouse at 5 mg/kg, ip measured at 45 mins by rotarod test; assay type: organism-based; conditions: in vivo, 0.75 h
Summary of the method: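 Male C57BL/6N mice (8 weeks) given 5 mg/kg i.p. in saline (10 µL/g); vehicle 0.9% NaCl. After habituation, drum accelerated from 4 to 40 rpm. Three trials 15 min apart, starting 45 min post-injection; latency to fall averaged. Mean ± SEM, one-way ANOVA with Fisher's LSD, N = 8–12/group.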

[16] = Toxicity in mouse assessed as […] by measuring vocalization in mouse at 5 mg/kg, ip measured at 60 mins by […]; assay type: organism-based; conditions: in vivo, 1 h
[17] = Toxicity in mouse assessed as […] by measuring flinch response in mouse at 5 mg/kg, ip measured at 60 mins by […]; assay type: organism-based; conditions: in vivo, 1 h
Summary of the method: (§5)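 Male C57BL/6N mice given 5 mg/kg i.p. in saline (vehicle 0.9% NaCl). Jump-flinch test 60 min post-injection: 1 min exploration, then 1 s foot shocks every 30 s at six intensities. Intensity at first flinch, vocalization and jump recorded. Mean ± SEM, one-way ANOVA with Fisher's LSD, N = 8–12/group.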

[18] = Toxicity in mouse assessed as […] by measuring jump response in mouse at 5 mg/kg, ip measured at 60 mins by […]; assay type: organism-based; conditions: in vivo, 1 h; summary of the method: as §5

Kappa-type opioid receptor (Mus musculus), sequence (P33534 whole entry): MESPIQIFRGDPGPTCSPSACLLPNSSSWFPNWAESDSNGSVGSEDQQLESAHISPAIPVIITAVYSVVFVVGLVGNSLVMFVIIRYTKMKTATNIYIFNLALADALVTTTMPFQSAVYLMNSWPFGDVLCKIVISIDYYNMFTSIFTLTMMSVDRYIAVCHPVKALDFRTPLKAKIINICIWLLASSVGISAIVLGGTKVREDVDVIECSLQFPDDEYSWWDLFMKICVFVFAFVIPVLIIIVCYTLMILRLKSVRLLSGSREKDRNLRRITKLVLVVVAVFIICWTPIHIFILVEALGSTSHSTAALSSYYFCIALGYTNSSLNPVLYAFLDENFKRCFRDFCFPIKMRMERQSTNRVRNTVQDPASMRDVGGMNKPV
T1 sequence (P33534 whole entry): as above
Mu-type opioid receptor, sequence (P42866 whole entry): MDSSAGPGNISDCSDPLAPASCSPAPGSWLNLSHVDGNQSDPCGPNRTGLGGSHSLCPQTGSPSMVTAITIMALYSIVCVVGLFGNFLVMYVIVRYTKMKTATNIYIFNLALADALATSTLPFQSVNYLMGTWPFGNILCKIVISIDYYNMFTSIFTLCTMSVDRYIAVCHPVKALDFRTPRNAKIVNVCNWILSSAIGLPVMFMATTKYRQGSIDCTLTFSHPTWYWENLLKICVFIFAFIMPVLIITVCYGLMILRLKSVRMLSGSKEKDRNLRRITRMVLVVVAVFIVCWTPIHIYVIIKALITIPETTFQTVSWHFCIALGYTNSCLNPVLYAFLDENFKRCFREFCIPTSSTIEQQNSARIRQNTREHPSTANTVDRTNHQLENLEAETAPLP
Delta-type opioid receptor, sequence (P32300 whole entry): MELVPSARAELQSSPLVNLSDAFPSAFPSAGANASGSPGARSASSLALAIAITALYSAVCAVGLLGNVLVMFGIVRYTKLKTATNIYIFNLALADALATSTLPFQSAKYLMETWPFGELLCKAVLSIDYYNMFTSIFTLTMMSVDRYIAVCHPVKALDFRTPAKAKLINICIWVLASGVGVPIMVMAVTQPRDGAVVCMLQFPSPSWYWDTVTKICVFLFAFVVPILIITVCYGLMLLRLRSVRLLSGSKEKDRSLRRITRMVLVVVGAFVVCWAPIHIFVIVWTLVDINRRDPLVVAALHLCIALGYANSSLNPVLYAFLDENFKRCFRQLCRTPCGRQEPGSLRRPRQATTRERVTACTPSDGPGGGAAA

CC[C@H](C)[C@H](NC(=O)[C@H](CCCN=C(N)N)NC(=O)[C@H](CCCN=C(N)N)NC(=O)[C@H](CC(C)C)NC(=O)[C@H](Cc1ccccc1)NC(=O)CNC(=O)CNC(=O)[C@@H](N)Cc1ccc(O)cc1)C(=O)N[C@@H](CCCN=C(N)N)C(=O)N1CCC[C@H]1C(=O)N[C@@H](CCCCN)C(=O)N[C@@H](CC(C)C)C(=O)N[C@@H](CCCCN)C(N)=O
Emax [1]: 100%
half-life [2]: < 15 min

CC[C@H](C)[C@@H]1NC(=O)[C@@H]2CCCN2C(=O)[C@@H]2CCCN2C(=O)[C@H]([C@@H](C)CC)NC(=O)[C@H](CO)NC(=O)[C@H](CCCCN)NC(=O)[C@H]([C@@H](C)O)NC(=O)[C@@H]2CSSC[C@H](NC1=O)C(=O)N[C@@H](Cc1ccccc1)C(=O)N1CCC[C@H]1C(=O)N[C@@H](CC(=O)O)C(=O)NCC(=O)N[C@@H](CCCNC(=N)N)C(=O)N2
Ki [3]: > 30 µM

CC[C@H](C)[C@@H]1NC(=O)[C@H](CCCNC(=N)N)NC(=O)[C@H](CCCNC(=N)N)NC(=O)[C@H](CC(C)C)NC(=O)[C@H](Cc2ccccc2)NC(=O)CNC(=O)CNC(=O)[C@H](Cc2ccc(O)cc2)NC(=O)[C@@H]2CSSC[C@H](NC1=O)C(=O)N[C@@H](Cc1ccccc1)C(=O)N1CCC[C@H]1C(=O)N[C@@H](CC(=O)O)C(=O)NCC(=O)N[C@@H](CCCNC(=N)N)C(=O)N2
Ki ([3]; hek293): 3.2 µM
EC50 ([4]; hek293): 1.4 µM

Oc1ccc2c3c1O[C@H]1c4[nH]c5c(c4C[C@@]4(O)[C@@H](C2)N(CC2CC2)CC[C@]314)C[C@@]1(O)[C@H]2Cc3ccc(O)c4c3[C@@]1(CCN2CC1CC1)[C@H]5O4
Activity [5]: inactive

CC[C@H](C)[C@@H]1NC(=O)[C@@H]2CCCN2C(=O)[C@@H]2CCCN2C(=O)[C@H]([C@@H](C)CC)NC(=O)[C@H](CO)NC(=O)[C@H](C)NC(=O)[C@H]([C@@H](C)O)NC(=O)[C@@H]2CSSC[C@H](NC1=O)C(=O)N[C@@H](Cc1ccc(O)cc1)C(=O)NCC(=O)NCC(=O)N[C@@H](Cc1ccccc1)C(=O)N[C@@H](CCCNC(=N)N)C(=O)N2 (cyclo(ASIPPICYGGFRCT); disulfide 7-13)
Ki ([3]; hek293): > 10 µM

CC[C@H](C)[C@@H]1NC(=O)[C@@H]2CCCN2C(=O)[C@@H]2CCCN2C(=O)[C@H]([C@@H](C)CC)NC(=O)[C@H](CO)NC(=O)[C@H](C)NC(=O)[C@H]([C@@H](C)O)NC(=O)[C@@H]2CSSC[C@H](NC1=O)C(=O)N[C@H](Cc1ccccc1)C(=O)N[C@H](Cc1ccccc1)C(=O)N[C@H](CC(C)C)C(=O)N[C@H](CCCCN)C(=O)N[C@@H](CCCNC(=N)N)C(=O)N2 (cyclo(ASIPPIC[dF][dF][dL][dK]RCT); disulfide 7-13)
Ki ([3]; hek293): > 10 µM

CCCC[C@H]1NC(=O)[C@@H](Cc2ccccc2)NC(=O)[C@@H](Cc2ccccc2)NC(=O)[C@@H]2CSSC[C@H](NC(=O)[C@H](CCCNC(=N)N)NC(=O)[C@@H](CCCNC(=N)N)NC1=O)C(=O)N[C@@H]([C@@H](C)O)C(=O)N[C@@H](C)C(=O)N[C@@H](CO)C(=O)N[C@@H]([C@@H](C)CC)C(=O)N1CCC[C@H]1C(=O)N1CCC[C@H]1C(=O)N[C@@H]([C@@H](C)CC)C(=O)N2 (cyclo(ASIPPIC[dF][dF][dNle][dR]RCT); disulfide 7-13)
Ki ([3]; hek293): > 10 µM

CC[C@H](C)[C@@H]1NC(=O)[C@@H]2CCCN2C(=O)[C@H](Cc2ccccc2)NC(=O)CNC(=O)CNC(=O)[C@H](Cc2ccc(O)cc2)NC(=O)[C@H]([C@@H](C)O)NC(=O)[C@@H]2CSSC[C@H](NC1=O)C(=O)N[C@@H](Cc1ccccc1)C(=O)N1CCC[C@H]1C(=O)N[C@@H](CC(=O)O)C(=O)NCC(=O)N[C@@H](CCCNC(=N)N)C(=O)N2 (cyclo(CFPDGRCTYGGFPI); disulfide 1-7)
Ki ([3]; hek293): > 10 µM

CC[C@H](C)[C@@H]1NC(=O)[C@@H]2CSSC[C@H](NC(=O)[C@H](CCCCN)NC(=O)[C@H](CC(C)C)NC(=O)[C@H](CCCCN)NC(=O)[C@@H]3CCCN3C(=O)[C@H](CCCNC(=N)N)NC1=O)C(=O)N[C@@H](Cc1ccc(O)cc1)C(=O)NCC(=O)NCC(=O)N[C@@H](Cc1ccccc1)C(=O)N[C@@H](CC(C)C)C(=O)N[C@@H](CCCNC(=N)N)C(=O)N[C@@H](CCCNC(=N)N)C(=O)N2 (cyclo(CIRPKLKCYGGFLRR); disulfide 1-8)
Ki [3]: 0.021 µM
Activity [6]: Active
EC50 [4]: 0.045 µM
Activity [7]: Active
Ki [8]: > 10 µM
Ki [9]: > 10 µM
EC50 [10]: 1.4 µM
Activity [11]: Non-Toxic
Activity [12]: Active
Activity [13]: Active
Activity [14]: Active
Activity [15]: Non-Toxic
Activity [16]: Non-Toxic
Activity [17]: Non-Toxic
Activity [18]: Non-Toxic
